From PubChem BioAssay
Only some compounds are listed: those with a hit (about 1.5% of all), similar ones and a draw of the others.
TCR-CD3 inh – human TCR-CD3 binding inhibition | TAMRA-labeled TCR probe fluorescence, biochemical | inhibition, % at 9.4 µM | 0.37% of 360,000 active; in the data active = inhibition above about 19%;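 note: recombinant mutant TCR 2C K166C tagged with TAMRA read by polarization; 0% = receptor in buffer alone and 100% = receptor with positive control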
SIAE inh – human SIAE inhibition, primary screen | inhibition, % at 9.66 µM | 0.69% of 370,000 active | Q9HAT2 | AID 1053197 | SIAE FP-Rh probe binding, fluorescence polarization;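 active = inhibition above a cutoff: mean of compounds within the control limits plus 3 SD of those, cut at about 17% in these data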;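 note: 0% = plate median of compound wells and 100% = probe without SIAE protein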
mABHD4 FP – inhibitors of mouse ABHD4; Q8VD66; purified mABHD4, FP-Rh probe fluorescence polarization; inhibition, % at 8.92 µM; 0.54% of 370,000 active;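 active = inhibition exceeding the mean over every tested compound plus 3 SD, cut at about 30% in these data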;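 note: 0% = plate median of compound wells and 100% = S159A mutant with DMSO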
Target sequence (Q8VD66 whole entry, looked up): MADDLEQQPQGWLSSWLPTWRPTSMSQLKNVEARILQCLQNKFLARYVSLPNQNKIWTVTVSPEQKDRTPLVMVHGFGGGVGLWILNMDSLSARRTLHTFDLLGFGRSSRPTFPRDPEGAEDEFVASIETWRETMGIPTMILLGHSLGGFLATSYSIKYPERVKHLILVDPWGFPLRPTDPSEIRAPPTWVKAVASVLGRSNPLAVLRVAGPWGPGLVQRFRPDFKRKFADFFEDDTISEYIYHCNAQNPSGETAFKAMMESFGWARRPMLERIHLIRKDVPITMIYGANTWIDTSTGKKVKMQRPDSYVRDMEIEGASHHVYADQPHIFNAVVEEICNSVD
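Assay system: wild-type mouse ABHD4 protein; compound: single nominal dose of 8.92 µM, 0.89% DMSO final; schedule: 45 min + 60 min at 25 °C; measured by: FP readout, ex 525 nm / em 598 nm; evaluation: % inhibition of FP-Rh probe binding versus controls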
DAGLB inh – blocks human DAGLB lipase activity; HEK293T DAGLB membrane lysate, EnzChek fluorogenic substrate; Q8NCG7; inhibition, % at 5.17 µM; AID 504411; 0.059% of 340,000 active; in the data active = inhibition above about 34%;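 note: 0% = enzyme with vehicle and 100% = wells lacking enzyme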
HTRA1 inhibitor – HTRA1 (human) protease inhibition; Q92743; recombinant HTRA1, FP-rhodamine activity-based probe, fluorescence polarization; inhibition, % at 5.96 µM; 0.5% of 340,000 active; AID 504803; in the data active = inhibition above about 36%;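 note: 0% = enzyme with DMSO and 100% = wells lacking enzyme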
ABHD4 confirm – confirmation of mouse ABHD4 inhibitors. shares compounds with mABHD4 FP. purified mABHD4, FP-Rh probe fluorescence polarization. inhibition, % at 8.92 µM. 55% of 1,800 active. AID 720658;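 active = mean inhibition across replicates above the hit cutoff set in the primary screen, cut at about 30% in these data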;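 note: 0% = wild-type ABHD4 with DMSO and 100% = catalytically dead S159A mutant with DMSO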
SIAE confirm – human SIAE inhibition, confirmation. shares compounds with SIAE inh. SIAE FP-Rh activity-based probe, fluorescence polarization. inhibition, % at 9.66 µM. 13% of 2,300 active;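 active = mean inhibition of the replicates above the hit cutoff set in the primary screen, cut at about 17% in these data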;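 note: 0% = SIAE with DMSO and probe and 100% = probe without SIAE; inhibitors lower polarization as more probe stays unbound to SIAE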
An asterisk follows results filed as active; . = no result shown.

SMILES	TCR-CD3 inh	SIAE inh	mABHD4 FP	DAGLB inh	HTRA1 inhibitor	SIAE confirm	others
c1ccc(N2[C@@H]3CC[C@H]2c2ccncc2C3)cc1	3.8	-2.2	-2.2	.	.	.
O=c1[nH]c(O)c(N=Nc2ccc3c(c2)OCCO3)c(=O)[nH]1	4.1	17.5*	-1.5	0.6	4.3	1.1
CCOC(=O)C1=C(C(=O)OCC)C2(c3ccccc3)c3ccccc3C1(C)N2C (stereo not drawn)	-31.0	-37.3	-87.3	.	.	.
CN(C(=O)Cc1ccc2c(c1)OCO2)C1CCCN(Cc2ccccc2F)C1 (stereo not drawn)	1.9	22.8*	-4.3	-2.6	0.8	2.0
CCn1c(O)c(/C=N/NC(=O)c2ccncc2)c(=O)[nH]c1=S	-37.2	-65.2	-18.4	4.3	-26.0	.
O=C(N/N=C/c1c(O)n(Cc2ccc(F)cc2)c(=S)[nH]c1=O)c1ccncc1	-11.5	-52.6	31.9*	7.5	-9.6	.	ABHD4 confirm=36.9*
O=C(c1ccc2c(c1)N(Cc1ccc(F)cc1)CCS2)N1CCC2(CC1)OCCO2	-2.6	17.8*	4.1	7.6	1.6	1.5
O=c1[nH]c(=S)n(-c2ccc(Br)cc2)c(O)c1C=Nc1ccc(N2CCOCC2)cc1	4.1	6.5	22.1	4.6	22.1	.
CC(=O)N1CCN(c2ccc(N=Cc3c(O)n(-c4ccc(Cl)cc4)c(=O)[nH]c3=O)cc2)CC1	4.5	10.6	41.5*	5.5	23.5	.	ABHD4 confirm=4.6
CN1CCc2cc(O)cc3c2[C@H]1Cc1ccc(O)c(O)c1-3	17.2	12.4	57.2*	-0.8	30.0	.	ABHD4 confirm=17.5
c1ccc(C2(NC3=NCCO3)CCCCC2)cc1	2.6	-1.0	1.6	-10.3	1.4	.
C[C@]12CCC3C(CC[C@H]4C[C@@H](O)CC[C@]34C)C1C[C@H](Br)[C@@H]2O (stereo partly drawn)	1.4	1.4	1.4	.	.	.
O=C(O)c1ccc2c(c1)C1C(Cl)C(Sc3ccccc3[N+](=O)[O-])CC1C(c1cccc([N+](=O)[O-])c1)N2 (stereo not drawn)	.	.	.	17.9	81.1*	.
Cc1ccccc1-n1c(O)c(C=Nc2ccc(N(C)C)cc2)c(=O)[nH]c1=O	15.4	5.6	39.6*	0.4	35.1	.	ABHD4 confirm=6.5
C=CCN1C[C@H](C)N(C(c2ccc(C(=O)N(CC)CC)cc2)c2cccc(OC)c2)CC1C (stereo partly drawn)	-4.2	2.6	-6.0	.	.	.
O=c1[nH]c(=S)n(-c2ccccc2F)c(O)c1C=Nc1ccc(N2CCOCC2)cc1	4.1	8.7	57.8*	3.1	12.2	.	ABHD4 confirm=2.3
N#CC1=C(N)Oc2c(c(=O)oc3ccccc23)C1c1ccc([N+](=O)[O-])o1 (stereo not drawn)	2.5	21.8*	10.1	5.2	4.1	-2.6
N#CCC[C@@H]1CC[C@]2(CCCN(Cc3ccncc3)C2)O1	.	3.0	0.6	.	.	.
O=C(CCc1ccccc1)N1Cc2cc(N3CCCCC3)ccc2-n2nncc2C1	-5.1	-12.0	-22.7	.	.	.
CCS(=O)(=O)CCSP(=O)(OC)OC	-5.0	34.4*	-5.7	-0.6	2.3	48.9*
CCC1CN1P(=O)(N1CCCC1)N1CC1CC (stereo not drawn)	-1.1	-0.6	4.2	0.1	5.2	.
O=c1[nH]c(=S)n(C2CC2)c(O)c1/C=N/Nc1ccccc1	-15.8	-1.3	-14.2	6.9	-3.5	.
COc1ccc(CN2CCCC(C(=O)c3ccc(Cl)cc3)C2)c(OC)c1 (stereo not drawn)	6.9	17.6*	0.9	-0.5	2.5	-4.2
O=c1cc(C(F)(F)F)c2cc3c4c(c2o1)CCCN4CCC3	9.5	17.9*	29.2	-234.2	-9.7	9.6
O=C(N/N=C/C1C(=O)NC(=S)N(c2ccccc2)C1=O)c1cc(Br)c(O)c(Br)c1 (stereo not drawn)	14.3	-3.0	41.7*	9.3	35.8	.	ABHD4 confirm=48.0*
SMILES	TCR-CD3 inh	SIAE inh	mABHD4 FP	DAGLB inh	HTRA1 inhibitor	SIAE confirm	others
COC(=O)C1=C(c2c(C)noc2C)C[C@@H]2CC[C@H]1N2C(=O)NCCCOC(C)C	1.5	31.1*	-3.3	0.2	-0.7	.
CCOC(=O)CC[C@@H]1CC[C@]2(CCCN(Cc3ccccn3)C2)O1	.	-0.1	3.6	.	.	.
CCCCCC[N+](=O)[O-]	2.5	-1.1	-1.9	-3.6	1.8	.
CCN(CC)c1ccc(N=Cc2c(O)n(-c3ccc(OC)cc3)c(=O)[nH]c2=O)cc1	0.1	5.0	38.0*	6.2	35.1	.	ABHD4 confirm=2.4
CN(C)C(CNC(=O)Cc1c(Cl)cccc1Cl)c1ccccc1 (stereo not drawn)	-4.4	17.3*	8.2	-2.7	-3.8	4.3
COc1ccc(/C=N/N=C(/N)N[N+](=O)[O-])c(OC)c1	-4.8	-1.6	-4.3	-2.1	0.5	.
CCCCn1c(O)c(/C=N/NC(=O)c2ccncc2)c(=O)[nH]c1=O	10.8	0.9	7.2	4.0	7.2	.
CC(NCc1cccc(Cl)c1Cl)C(O)c1ccccc1 (stereo not drawn)	1.1	-0.6	-4.4	-3.5	-0.3	.
COC(=O)C1C(c2ccc(I)cc2)CC2CCC1N2C (stereo not drawn)	-4.0	1.2	2.6	.	.	.
CCOc1ccc(N2C(=O)/C(=C/c3ccco3)C(=O)NC2=S)cc1	.	.	.	12.6	53.9*	.
CNC(=O)Oc1cccc(-c2cn3cc(OC(=O)NC)ccc3n2)c1	6.9	17.1*	40.4*	-2.1	20.9	5.0	ABHD4 confirm=22.0
Cc1cc2c(C(C)C)c(O)c(O)c(C=O)c2c(O)c1-c1c(C)cc2c(C(C)C)c(O)c(O)c(C=O)c2c1O	5.1	18.6*	92.4*	.	.	.
COc1ccc2c3c([nH]c2c1)C(C)NCC3 (stereo not drawn)	24.7*	6.5	10.3	2.7	18.4	.
O=P(Oc1ccccc1)(Oc1ccccc1)N1CCOCC1	0.9	-2.1	-0.9	0.9	5.3	.
Cc1ccc(-c2cc(-c3ccc(C)cc3)[n+](-c3ccccc3)c(-c3ccc(C)cc3)c2)cc1	.	.	.	10.9	-21.1	.
Cc1ccc(-c2cc(-c3ccc(C)cc3)[n+](C)o2)cc1	5.9	18.1*	15.0	-1.2	8.5	0.6
O=C1c2ccccc2-c2cc3ccccc3cc21	6.9	-11.9	4.5	-8.1	-24.4	.
O=C(O)C(Br)Br	7.9	0.8	-0.5	.	.	.
N/C(=N\N=C/c1ccc(-c2ccc(O)c(C(=O)O)c2)o1)N[N+](=O)[O-]	17.4	-2.3	35.2*	4.0	5.2	.	ABHD4 confirm=42.4*
